Laboratory results from ChEMBL document CHEMBL4619802, “Discovery and Characterization of Pure RhlR Antagonists against Pseudomonas aeruginosa Infections” (J Med Chem, 2020).
Activity calls are given as the source filed them. No cut-off for these calls is given here.

Key:
[1] = tested on: Pseudomonas aeruginosa; assay: Antibacterial activity against Pseudomonas aeruginosa assessed as bacterial growth at 100 uM incubated for 24 hrs relative to control; format: functional
Method in brief: (§1)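 P. aeruginosa overnight culture (OD595 1.0) diluted 1:20 in AB medium (pH 7.5, 1% glucose, casamino acids, arginine) with compound, in borosilicate bottles, 37 °C for 24 h without shaking. Growth taken as OD595 of the suspended culture. Attached cells washed twice with PBS, stained with 0.1% crystal violet for 10 min, dye eluted in ethanol and read at 545 nm.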

[2] = target: T1, HTH-type quorum-sensing regulator RhlR (Pseudomonas aeruginosa (strain ATCC 15692 / PAO1 / 1C / PRS 101 / LMG12228)) (UniProt P54292); assay: Modulation of RhlR in Pseudomonas aeruginosa assessed as biofilm formation at 10 uM incubated for 24 hrs under static condition by crystal violet staining based assay relative to control
T1 sequence (whole entry): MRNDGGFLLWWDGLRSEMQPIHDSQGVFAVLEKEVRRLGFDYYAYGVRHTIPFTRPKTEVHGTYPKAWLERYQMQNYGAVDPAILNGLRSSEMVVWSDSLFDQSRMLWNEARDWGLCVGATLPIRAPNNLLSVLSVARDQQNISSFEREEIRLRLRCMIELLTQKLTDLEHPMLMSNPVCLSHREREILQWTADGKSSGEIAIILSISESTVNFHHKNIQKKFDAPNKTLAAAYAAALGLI

[3] = target: T1, HTH-type quorum-sensing regulator RhlR (Pseudomonas aeruginosa (strain ATCC 15692 / PAO1 / 1C / PRS 101 / LMG12228)); assay: Agonist activity at Pseudomonas aeruginosa RhlR expressed in Escherichia coli DH5alpha assessed as relative protein activity at 100 uM incubated for 1.5 hrs by luminescence reporter gene assay relative to control
[4] = target: T1, HTH-type quorum-sensing regulator RhlR (Pseudomonas aeruginosa (strain ATCC 15692 / PAO1 / 1C / PRS 101 / LMG12228)); assay: Antagonist activity at Pseudomonas aeruginosa RhlR expressed in Escherichia coli DH5alpha assessed as relative protein activity at 100 uM incubated for 1.5 hrs in presence of N-butyryl-L-homoserine lactone by luminescence reporter gene assay relative to control; parameters: scale not given: the % may be the effect or the level left
Method in brief: (§2)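 E. coli DH5α sdiA mutant carrying RhlR and rhlA::lacZ plasmids, at OD595 0.3 in LB. Compound given with BHL (10 µM per footnote) and 0.4% arabinose, 37 °C for 1.5 h.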

[5] = target: T1, HTH-type quorum-sensing regulator RhlR (Pseudomonas aeruginosa (strain ATCC 15692 / PAO1 / 1C / PRS 101 / LMG12228)); assay: Antagonist activity at RhlR in Pseudomonas aeruginosa assessed as rhamnolipid production at 100 uM incubated for 24 hrs by Orcinol staining based assay relative to control; parameters: scale not given: the % may be the effect or the level left
[6] = target: T1, HTH-type quorum-sensing regulator RhlR (Pseudomonas aeruginosa (strain ATCC 15692 / PAO1 / 1C / PRS 101 / LMG12228)); assay: Antagonist activity at RhlR in Pseudomonas aeruginosa assessed as rhamnolipid production at 10 uM incubated for 24 hrs by Orcinol staining based assay relative to control; parameters: scale not given: the % may be the effect or the level left
[7] = tested on: Pseudomonas aeruginosa; assay: Antibacterial activity against Pseudomonas aeruginosa assessed as bacterial growth at 10 uM incubated for 24 hrs relative to control; format: functional; method in brief: as §1
[8] = target: T1, HTH-type quorum-sensing regulator RhlR (Pseudomonas aeruginosa (strain ATCC 15692 / PAO1 / 1C / PRS 101 / LMG12228)); assay: Modulation of RhlR in Pseudomonas aeruginosa assessed as biofilm formation at 100 uM incubated for 24 hrs under static condition by crystal violet staining based assay relative to control
[9] = target: T1, HTH-type quorum-sensing regulator RhlR (Pseudomonas aeruginosa (strain ATCC 15692 / PAO1 / 1C / PRS 101 / LMG12228)); assay: Agonist activity at Pseudomonas aeruginosa RhlR expressed in Escherichia coli DH5alpha assessed as relative protein activity at 1000 uM incubated for 1.5 hrs by luminescence reporter gene assay relative to control
[10] = target: T1, HTH-type quorum-sensing regulator RhlR (Pseudomonas aeruginosa (strain ATCC 15692 / PAO1 / 1C / PRS 101 / LMG12228)); assay: Antagonist activity at Pseudomonas aeruginosa RhlR expressed in Escherichia coli DH5alpha assessed as relative protein activity at 10 uM incubated for 1.5 hrs in presence of N-butyryl-L-homoserine lactone by luminescence reporter gene assay relative to control; parameters: scale not given: the % may be the effect or the level left; method in brief: as §2
[11] = target: T2, Transcriptional activator protein LasR (Pseudomonas aeruginosa (strain ATCC 15692 / PAO1 / 1C / PRS 101 / LMG12228)) (UniProt P25084); assay: Agonist activity at Pseudomonas aeruginosa LasR expressed in Escherichia coli DH5alpha at 0.1 to 10 uM incubated for 1.5 hrs by luminescence reporter gene assay
T2 sequence (whole entry): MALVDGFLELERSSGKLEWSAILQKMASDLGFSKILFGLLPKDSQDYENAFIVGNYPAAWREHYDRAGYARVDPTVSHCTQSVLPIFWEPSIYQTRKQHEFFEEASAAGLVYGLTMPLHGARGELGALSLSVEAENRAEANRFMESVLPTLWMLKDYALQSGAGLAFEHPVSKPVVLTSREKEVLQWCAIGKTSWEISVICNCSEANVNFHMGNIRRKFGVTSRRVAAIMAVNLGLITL

[12] = target: T3, Transcriptional regulator MvfR (Pseudomonas aeruginosa PA14) (UniProt A0A072ZLE6); assay: Agonist activity at Pseudomonas aeruginosa PqsR expressed in Escherichia coli DH5alpha at 0.1 to 10 uM incubated for 1.5 hrs by luminescence reporter gene assay
T3 sequence (whole entry): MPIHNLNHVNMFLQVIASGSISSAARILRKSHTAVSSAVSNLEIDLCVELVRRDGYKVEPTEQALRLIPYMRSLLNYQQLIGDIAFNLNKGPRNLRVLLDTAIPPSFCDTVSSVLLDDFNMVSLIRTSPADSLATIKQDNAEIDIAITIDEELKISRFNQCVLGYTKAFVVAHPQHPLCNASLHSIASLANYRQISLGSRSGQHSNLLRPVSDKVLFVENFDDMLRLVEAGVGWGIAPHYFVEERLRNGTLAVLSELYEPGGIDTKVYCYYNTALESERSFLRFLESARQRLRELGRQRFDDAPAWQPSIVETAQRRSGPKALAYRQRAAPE

[13] = target: T3, Transcriptional regulator MvfR (Pseudomonas aeruginosa PA14); assay: Antagonist activity at Pseudomonas aeruginosa PqsR expressed in Escherichia coli DH5alpha at 0.1 to 10 uM incubated for 1.5 hrs by luminescence reporter gene assay
[14] = target: T1, HTH-type quorum-sensing regulator RhlR (Pseudomonas aeruginosa (strain ATCC 15692 / PAO1 / 1C / PRS 101 / LMG12228)); assay: Modulation of RhlR in Pseudomonas aeruginosa assessed as reduction in biofilm formation at 10 uM incubated for 48 hrs under dynamic condition by measuring biofilm volume by 4',6-diamidino-2-phenylindole staining based confocal laser scanning microscopy
Method in brief: (§3)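 Drip-flow reactor with glass slides, fed continuously at 0.3 mL/min with AB medium containing 5% P. aeruginosa (OD595 1.0) plus compound, 37 °C for 48 h. Unattached cells removed with PBS. Volume and thickness obtained with Comstat2.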

[15] = target: T1, HTH-type quorum-sensing regulator RhlR (Pseudomonas aeruginosa (strain ATCC 15692 / PAO1 / 1C / PRS 101 / LMG12228)); assay: Modulation of RhlR in Pseudomonas aeruginosa assessed as reduction in biofilm formation at 10 uM incubated for 48 hrs under dynamic condition by measuring biofilm thickness by 4',6-diamidino-2-phenylindole staining based confocal laser scanning microscopy; method in brief: as §3
[16] = tested on: Pseudomonas aeruginosa; assay: Downregulation of rhlA expression in biofilm of Pseudomonas aeruginosa at 10 uM after 24 hrs by RT-qPCR analysis relative to control; format: functional
Method in brief: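 P. aeruginosa (OD595 1.0) diluted 1:20 in AB medium with compound in borosilicate bottles, 37 °C for 24 h. Total RNA extracted from biofilm cells and run by SYBR RT-qPCR with QS-gene primers. Cycling: 95 °C 10 s, then 40 cycles of 95 °C 10 s and 60 °C 10 s.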

Row | Compound | Activity [1] | Activity [2] | Activity [3] [%] | Activity [4] [%] | Activity [5] [%] | Activity [6] [%] | Activity [7] [%] | Activity [8] [%] | Activity [9] [%] | Activity [10] [%] | Activity [11] | Activity [12] | Activity [13] | Activity [14] [um3/um2] | Activity [15] [µm] | Activity [16]
1 | CCCCCC(=O)C#Cc1ccc(O)c(OC)c1 | inactive | Active | 3 | 29 | – | – | – | – | – | – | – | – | – | – | – | –
2 | CCCC(O)CC(=O)/C=C/c1ccc(F)c(F)c1 (stereo unspecified) | 105% | 72% | 2 | 20 | 50 | 63 | 101 | 53 | 5 | 60 | – | – | – | – | – | –
3 | CCCCCC(O)C#Cc1ccc(O)c(OC)c1 (racemic) | inactive | Active | 3 | 32 | – | – | – | – | – | – | – | – | – | – | – | –
4 | CCCCCC(=O)C#Cc1ccc(F)c(F)c1 | 88% | 71% | 3 | 17 | 58 | 60 | 100 | 56 | 5 | 39 | – | – | – | – | – | –
5 | CCCC(O)CC(=O)/C=C/c1ccc(O)c(OC)c1 (stereo unspecified) | 95% | 82% | 4 | 65 | 57 | 73 | 102 | 65 | 5 | 73 | – | – | – | – | – | –
6 | CCCC(O)CC(=O)/C=C/c1ccc(O)c(O)c1 (stereo unspecified) | 104% | 84% | 3 | 43 | 50 | 56 | 99 | 72 | 5 | 60 | – | – | – | – | – | –
7 | CCCCCC(=O)/C=C/c1ccc(F)c(F)c1 | 103% | 80% | 4 | 51 | 62 | 64 | 103 | 61 | 3 | 53 | – | – | – | – | – | –
8 | CCCCC[C@H](O)C#Cc1ccc(O)c(OC)c1 | inactive | Active | 3 | 34 | – | – | – | – | – | – | – | – | – | – | – | –
9 | CCCC(O)C#Cc1ccc(F)c(F)c1 (racemic) | 104% | 73% | 3 | 32 | 49 | 73 | 100 | 60 | 5 | 45 | – | – | – | – | – | –
10 | CCCC(O)CC(=O)/C=C/c1ccc(O)cc1 (stereo unspecified) | inactive | Active | 1 | 51 | – | – | – | – | – | – | – | – | – | – | – | –
11 | CCCC(O)CC(=O)/C=C/c1ccc(OC)cc1 (stereo unspecified) | inactive | Active | 1 | 55 | – | – | – | – | – | – | – | – | – | – | – | –
12 | CCCC(=O)NC1CCCC1 | 98% | 84% | 4 | 54 | 45 | 58 | 95 | 69 | 37 | 74 | inactive | inactive | inactive | 14.4 | 20.2 | 65 - 79%
